Assay results as given in ChEMBL document CHEMBL1124344, “5-Piperazinylalkyl-2(3H)-oxazolones with neuroleptic activity” (J Med Chem, 1989).

Key:
[1] = Lethal dose in mice (LD50) following i.p. dosing; type: toxicity, organism-based; settings: mouse, in vivo, ip
How it was run: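 Acute toxicity tested in mice by the intraperitoneal route. LD50 is the dose killing 50% of treated mice, computed by Finney probit analysis; values are approximate.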

Rattus norvegicus [2] = assay: Activity to evoke catalepsy in rats, by administering perorally at a dose of 70 mg/kg; type: functional; settings: route oral
How it was run: (§1)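 Rats fasted overnight and given oral doses in arabic gum suspension (10 mL/kg), 1 h before screening or 1 and 5 h before profile testing. Forelegs placed on a horizontal bar 7 cm high, three times at 5-min intervals. Immobility of at least 15 s counts as catalepsy. ED50 is the dose giving catalepsy in 50% of rats, by probit analysis. Parenthetical entries give the maximal dose and percent activity.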

Mus musculus [3] = assay: Inhibition of spontaneous motor activity in mice, by administering perorally at a dose of 70 mg/kg; type: functional; settings: route oral
How it was run: (§2)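 Mice fasted overnight, then dosed orally with compound (weighed as base) suspended in arabic gum, 10 mL/kg, with vehicle controls; 1 h pretreatment for screening tests, 1 or 5 h for others. Groups of five; locomotor activity counted 10 min in photocell activity cage, at least two groups per dose. ED50 = dose giving 50% inhibition versus controls, by probit analysis.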

Rattus norvegicus [4] = assay: Antagonistic activity against apomorphine-induced stereotypy in rats, by administering perorally at a dose of 70 mg/kg; type: functional; settings: route oral
How it was run: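 Male rats fasted overnight and given oral doses in arabic gum suspension (10 mL/kg) 1 h, or 1 and 5 h, before challenge. Apomorphine 3 mg/kg iv, with stereotypy observed 20 min later. ED50 is the dose inhibiting stereotypy in 50% of rats, per Janssen's method. Parenthetical entries give the maximal dose and percent activity.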

Mus musculus [5] = assay: Antagonistic activity against amphetamine-induced Hypermobility in mice, by administering perorally at a dose of 70 mg/kg; type: functional; settings: route oral
How it was run: (§3)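 Male mice in groups of five, fasted overnight, given oral drug in arabic gum suspension (10 mL/kg) 1 or 5 h ahead. Amphetamine 4 mg/kg ip given 30 min after drug. Ten minutes later locomotion is recorded for 15 min in a photocell actophotometer. ED50 is 50% reduction versus control hypermotility, by probit analysis. Parenthetical entries give the maximal dose and percent activity.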

Mus musculus [6] = assay: Activity of inclined screen in mouse, after 1 hour of peroral administration in mouse; type: functional
How it was run: (§4)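 Male mice placed for 1 h on a wire screen inclined 60°, just after oral dosing and 4 h later; ataxic or relaxed mice slide off. Fasted overnight, 10 per dose, vehicle controls. Compounds weighed as bases, suspended in arabic gum, 10 mL/kg orally; ED50 by Finney probit analysis.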

Rattus norvegicus [7] = species on record: Rattus norvegicus; assay: animal or person; settings: po, read-out: Inhibition
Mus musculus [8] = assay: Anticonvulsant activity against pentylenetetrazole-induced convulsions, after 1 hour of peroral administration in mouse at a dose of 40 mg/kg; type: functional; settings: route oral
How it was run: (§5)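 Male mice dosed orally (arabic gum, 10 mL/kg) 1 or 5 h before challenge with tryptamine 100 mg/kg iv, pentylenetetrazol 110 mg/kg ip, or maximal electroshock. Protection means no bilateral forepaw clonic seizures and head twitches (tryptamine) or no tonic hind-limb extension (others). ED50 protects 50% of mice.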

Mus musculus [9] = assay: Effect on skeletal muscle tone, after 1 hour of peroral administration in mouse; type: functional; settings: Muscle tissue, po
How it was run: (§6)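 Male mice suspended by forepaws from a 1.8-mm wire stretched 15 cm above a plane. Trained normal mice touch the wire with a hind paw within 2 s (traction) and hang at least 1 min (suspension). Oral dosing 1 or 5 h before. ED50 is the dose making 50% of mice fall without traction and suspension.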

Mus musculus [10] = assay: Inhibitory activity against tremorine-induced salivation, after 1 hour of peroral administration in mouse; type: functional; settings: po
How it was run: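 Male mice fasted overnight, dosed orally with arabic gum suspension (10 mL/kg) 1 or 5 h before test, vehicle controls included. Tremorine 20 mg/kg ip given 1 h after compounds; central (tremor) and peripheral (salivation) parasympathetic signs recorded. ED50 = dose protecting 50% of animals, by probit analysis.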

Mus musculus [11] = assay: Effect on skeletal muscle tone, after 5 hour of peroral administration in mouse; type: functional; settings: Muscle tissue, po
How it was run: (§7)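 Male mice were placed for 1 h on a 60° inclined wire screen just after dosing and 4 h later. In a second test, trained mice hung by the forepaws from a horizontal 1.8 mm wire 15 cm up; normal mice touch it with a hind paw within 2 s and stay ≥1 min. ED50 is the dose making 50% fall. Dosing was oral in gum arabic suspension at 10 mL/kg after an overnight fast.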

Mus musculus [12] = assay: Inhibition against apomorphine-induced climbing, after 1 hour of peroral administration in mouse; type: functional; settings: po
How it was run: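 Mice were dosed orally (gum arabic suspension, 10 mL/kg, fasted), then given apomorphine 1 mg/kg sc and placed in cylindrical cages with vertical metal bars. Climbing was scored 0 for four paws on the floor, 1 for forefeet on the wall, 2 for four paws on the wall. ED50 is the dose halving the control score.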

Mus musculus [13] = assay: Inhibitory activity against tremorine-induced tremors, after 1 hour of peroral administration in mouse; type: functional; settings: po
How it was run: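 Male mice given oral drug, then tremorine 20 mg/kg ip 1 h later; central tremor and peripheral salivation recorded. ED50 is the dose protecting 50% of animals from tremorine effects, by probit analysis.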

Mus musculus [14] = assay: Antagonistic activity against amphetamine-induced hypermotility, after 1 hour of peroral administration in mouse; type: functional; settings: po; how it was run: as §3
Mus musculus [15] = assay: Anticonvulsant activity against electroshock-induced convulsions, after 1 hour of peroral administration in mouse at a dose of 26 mg/kg; type: functional; settings: route oral; how it was run: as §5
Mus musculus [16] = assay: Suppression of aggressive behavior, after 5 hour of peroral administration in mouse at a dose of 10 mg/kg; type: functional; settings: route oral
How it was run: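 Male mice made aggressive by about 1 month of isolation in individual black cages plus weekly testosterone cyclopentylpropionate 250 mg/kg sc. Pairs preselected for aggressiveness shortly before oral dosing 1 or 5 h beforehand; attack on a nonisolated male within 15 min scored. ED50 is the dose suppressing aggression in 50% of animals.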

Mus musculus [17] = assay: Activity of inclined screen in mouse, after 5 hour of peroral administration in mouse; type: functional; how it was run: as §4
Mus musculus [18] = assay: Inhibitory activity against tremorine-induced tremors, after 5 hour of peroral administration in mouse; type: functional; settings: po
Rattus norvegicus [19] = assay: Antagonistic activity against apomorphine-induced stereotypy, after 1 hour of peroral administration in rats at a dose of 80 mg/kg; settings: po, read-out: Inhibition
Mus musculus [20] = assay: Antagonistic activity against amphetamine-induced Hypermobility in mouse by administering perorally; type: functional; settings: po; how it was run: as §3
Mus musculus [21] = assay: Anticonvulsant activity against pentylenetetrazole-induced convulsions, after 5 hour of peroral administration in mouse at a dose of 40 mg/kg; type: functional; settings: route oral; how it was run: as §5
Mus musculus [22] = assay: Inhibition of spontaneous motor activity in mouse, by administering perorally; type: functional; settings: po; how it was run: as §2
Mus musculus [23] = assay: Antagonistic activity against amphetamine-induced hypermotility, after 5 hour of peroral administration in mouse; type: functional; settings: po; how it was run: as §3
Mus musculus [24] = assay: Inhibition of spontaneous motor activity, after 5 hour of peroral administration in mouse; type: functional; settings: po; how it was run: as §2
Mus musculus [25] = assay: Anticonvulsant activity against tryptamine-induced convulsions, after 5 hour of peroral administration in mouse at a dose of 40 mg/kg; type: functional; settings: route oral; how it was run: as §5
Mus musculus [26] = assay: Anticonvulsant activity against tryptamine-induced convulsions, after 1 hour of peroral administration in mouse; type: functional; settings: po
How it was run: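 Compounds were dosed as bases suspended in arabic gum at 10 mL/kg orally, after an overnight fast, with vehicle controls. Protection meant no bilateral forepaw clonic seizures or head twitches (tryptamine), or no tonic hind-limb extension (the other two). ED50 is the dose protecting 50%, by probit analysis.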

Mus musculus [27] = assay: Contractile activity in skeletal muscles, after 1 hour of peroral administration in mouse; type: functional; settings: Muscle tissue, po; how it was run: as §7
Mus musculus [28] = assay: Suppression of aggressive behavior, after 1 hour of peroral administration in mouse; type: functional; settings: po
How it was run: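 Male mice made aggressive by isolation in individual black cages for about 1 month plus weekly testosterone cyclopentylpropionate 250 mg/kg sc; pairs preselected for attack on a nonisolated male within 15 min. Oral dosing (arabic gum, 10 mL/kg) 1 or 5 h before test, overnight fast. ED50 = dose suppressing aggression in 50% of animals, probit analysis.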

Rattus norvegicus [29] = assay: Activity to evoke catalepsy, after 1 hour of peroral administration in rats; type: functional; settings: po; how it was run: as §1
Rattus norvegicus [30] = assay: Inhibition against conditioned avoidance response, after 1 hour of peroral administration in rats; type: functional; settings: po
How it was run: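 Male rats were trained in a shuttle box to avoid grid-floor shock by crossing compartments during a warning period. Dosing was oral as a gum arabic suspension at 10 mL/kg after an overnight fast. Percent inhibition was computed against a pretraining test. ED50 is the dose giving 50% inhibition.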

Mus musculus [31] = assay: Contractile activity in skeletal muscles, after 5 hour of peroral administration in mouse at a dose of 40 mg/kg; type: functional; settings: Muscle tissue, route oral; how it was run: as §6
Rattus norvegicus [32] = assay: Antagonistic activity against apomorphine-induced stereotypy in rats, by administering perorally at a dose of 80 mg/kg; settings: po, read-out: Inhibition
Mus musculus [33] = assay: Potentiation against pentobarbital-induced sleeping, after 1 hour of peroral administration in mouse; type: functional; settings: po
How it was run: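 Female mice fasted overnight, dosed orally 1 or 5 h beforehand as arabic gum suspension, 10 mL/kg, with vehicle controls. Subhypnotic pentobarbital 10 mg/kg iv; 3 min later placed on back, effect scored as complete loss of righting reflex for at least 15 s. ED50 = dose producing this in 50% of mice, probit analysis.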

Rattus norvegicus [34] = assay: Inhibition against conditioned avoidance response, after 5 hour of peroral administration in rats at a dose of 20 mg/kg; settings: po, read-out: Inhibition
Mus musculus [35] = assay: Inhibition of spontaneous motor activity, after 1 hour of peroral administration in mouse; type: functional; settings: po; how it was run: as §2
Rattus norvegicus [36] = assay: Antagonistic activity against amphetamine-induced stereotypy, after 5 hour of peroral administration in rats at a dose of 20 mg/kg; settings: po, read-out: Inhibition
Rattus norvegicus [37] = assay: Antagonistic activity against amphetamine-induced stereotypy, after 1 hour of peroral administration in rats at a dose of 20 mg/kg; settings: po, read-out: Inhibition
Rattus norvegicus [38] = assay: Body weight gain, after 1 hour of peroral administration in rats; type: functional; settings: po
How it was run: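 Female rats (250–280 g), individually caged, on 22-h food deprivation with pellets 10–12 a.m.; weighed before and after eating. After 30–40 days training, oral drug given 1 h before the 2-h feeding. Weight gain expressed as percent of the two preceding control days; ED50 is the dose giving 50% reduction.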

Rattus norvegicus [39] = assay: Antagonistic activity against apomorphine-induced stereotypy, after 5 hour of peroral administration in rats at a dose of 80 mg/kg; settings: po, read-out: Inhibition

CSc1ccc(-c2nc(O)oc2CCN2CCN(c3ccccc3)CC2)cc1
LD50 [1]: 250 mg/kg
inhibition in vivo at 70 mg/kg (Rattus norvegicus [2]): 0%
inhibition in vivo at 70 mg/kg (Mus musculus [3]): 47%
inhibition in vivo at 70 mg/kg (Rattus norvegicus [4]): 0%
inhibition in vivo at 70 mg/kg (Mus musculus [5]): 0%

CN1CCN(C2=Nc3cc(Cl)ccc3Nc3ccccc32)CC1 [CLOZAPINE]
ED50 (Mus musculus [6]): 9.3 mg/kg
inhibition in vivo at 26 mg/kg (Rattus norvegicus [7]): 37%
inhibition in vivo at 40 mg/kg (Mus musculus [8]): 0%
ED50 (Mus musculus [9]): 9.2 mg/kg
ED50 (Mus musculus [10]): 6.9 mg/kg
LD50 [1]: 100 mg/kg
ED50 (Mus musculus [11]): 30 mg/kg
ED50 (Mus musculus [12]): 12 mg/kg
ED50 (Mus musculus [13]): 30 mg/kg
ED50 (Mus musculus [14]): 4.5 mg/kg
inhibition in vivo at 26 mg/kg (Mus musculus [15]): 37%
inhibition in vivo at 10 mg/kg (Mus musculus [16]): 0%
ED50 (Mus musculus [17]): 18.8 mg/kg
ED50 (Mus musculus [18]): 30 mg/kg
inhibition in vivo at 80 mg/kg (Rattus norvegicus [19]): 30%
ED50 (Mus musculus [20]): 4.5 mg/kg
inhibition in vivo at 40 mg/kg (Mus musculus [21]): 0%
ED50 (Mus musculus [22]): 4.2 mg/kg
ED50 (Mus musculus [23]): 20.1 mg/kg
ED50 (Mus musculus [24]): 23 mg/kg
inhibition in vivo at 40 mg/kg (Mus musculus [25]): 0%
ED50 (Mus musculus [26]): 10.3 mg/kg
ED50 (Mus musculus [27]): 40 mg/kg
ED50 (Mus musculus [28]): 3.5 mg/kg
ED50 (Rattus norvegicus [29]): 34 mg/kg
ED50 (Rattus norvegicus [30]): 8.6 mg/kg
inhibition in vivo at 40 mg/kg (Mus musculus [31]): 10%
inhibition in vivo at 80 mg/kg (Rattus norvegicus [32]): 30%
ED50 (Mus musculus [33]): 6.6 mg/kg
inhibition in vivo at 20 mg/kg (Rattus norvegicus [34]): 0%
ED50 (Mus musculus [35]): 4.2 mg/kg
inhibition in vivo at 20 mg/kg (Rattus norvegicus [36]): 0%
inhibition in vivo at 20 mg/kg (Rattus norvegicus [37]): 20%
ED50 (Rattus norvegicus [38]): 8 mg/kg
inhibition in vivo at 80 mg/kg (Rattus norvegicus [39]): 0%
